Source: PubChem
An excerpt weighted towards active compounds, which were near 4% of everything screened.
XBP1 UPR activ – activators of adaptive arm of unfolded protein response (XBP1); CHO-XBP1 luciferase reporter, IRE1-XBP1 UPR activation, luminescence; percent of tunicamycin response, DMSO as zero; activation, % at 20 µM; 330,000 compounds, 0.33% hits; AID 463104;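 active = versus positive control, 20 µM dose yields 30% or more activation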;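 also: 100% = tunicamycin at 10 µg/mL and 0% = DMSO only wells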
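Assay system: IRE1-XBP1 luciferase reporter CHO line. Input: 1000 cells/well. Buffer or medium: F12 with 10% serum. Doses: 20 µM, 1% DMSO. Times: overnight seeding at 37 °C, 6 h compound treatment at 37 °C. Technique: Steady-Glo luciferase glow luminescence, 10 min after reagent addition.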
Granule exo inh – blocks lytic granule exocytosis. TALL-104 LAMP-1 surface exposure, flow cytometry; cells stimulated with thapsigargin and PMA. inhibition, % at 10 µM. 360,000 compounds, 0.66% hits. AID 651702;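 active = inhibition above about 55%, limit read from the data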
Mdm2 MdmX PPI – human Mdm2/MdmX binding inhibition | 330,000 compounds, 3% hits | AID 485346 | SaOS-2 split-luciferase Mdm2/MdmX complementation, luminescence | inhibition, % at 8 µM | O15151+Q00987;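 active = inhibition of at least 50% at 8 µM in the primary screen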
Target sequence (O15151 whole entry, looked up): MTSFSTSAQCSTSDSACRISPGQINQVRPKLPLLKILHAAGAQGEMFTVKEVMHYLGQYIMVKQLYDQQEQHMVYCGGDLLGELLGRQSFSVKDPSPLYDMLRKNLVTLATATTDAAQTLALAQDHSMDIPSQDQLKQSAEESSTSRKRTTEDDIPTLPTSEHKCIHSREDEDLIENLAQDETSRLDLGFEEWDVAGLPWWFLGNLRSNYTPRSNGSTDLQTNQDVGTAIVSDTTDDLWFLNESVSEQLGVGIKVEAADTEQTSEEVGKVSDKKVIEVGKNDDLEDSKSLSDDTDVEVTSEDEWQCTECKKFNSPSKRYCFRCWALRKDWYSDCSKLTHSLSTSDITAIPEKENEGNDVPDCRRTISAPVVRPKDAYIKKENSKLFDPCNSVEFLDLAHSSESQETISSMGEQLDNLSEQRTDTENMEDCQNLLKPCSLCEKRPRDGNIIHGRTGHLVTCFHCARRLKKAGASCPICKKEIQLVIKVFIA
Target sequence (Q00987 whole entry, looked up): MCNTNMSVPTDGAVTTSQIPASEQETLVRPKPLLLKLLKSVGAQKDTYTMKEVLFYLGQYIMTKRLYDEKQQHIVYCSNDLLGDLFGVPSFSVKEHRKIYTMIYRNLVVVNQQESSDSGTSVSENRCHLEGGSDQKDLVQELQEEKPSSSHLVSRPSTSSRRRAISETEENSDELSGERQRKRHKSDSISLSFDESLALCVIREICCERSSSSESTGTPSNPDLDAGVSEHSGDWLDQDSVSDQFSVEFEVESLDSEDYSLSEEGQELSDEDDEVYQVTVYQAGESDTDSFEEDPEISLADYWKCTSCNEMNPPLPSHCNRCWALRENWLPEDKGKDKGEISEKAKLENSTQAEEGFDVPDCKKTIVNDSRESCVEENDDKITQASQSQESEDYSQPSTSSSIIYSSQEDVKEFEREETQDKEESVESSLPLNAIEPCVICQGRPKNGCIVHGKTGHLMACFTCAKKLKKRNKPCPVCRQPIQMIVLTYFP
ABHD5 PLIN5 PPI – inhibitors of human ABHD5-perilipin-5 interaction | inhibition, % at 4 µM | Q00G26+Q8WTS1 | Split G. princeps luciferase complementation, luminescence, 4 h | 360,000 compounds, 0.78% hits;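 active = inhibition above the mean inhibition across every tested compound plus 3 SD, cut at about 22% in these data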;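 also: 0% = DMSO only wells and the 100% control is not disclosed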
CHOP UPR activ – apoptotic UPR (CHOP) activation; CHO-CHOP luciferase reporter, luminescence; percent of tunicamycin response over DMSO baseline; activation, % at 10 µM; 330,000 compounds, 0.34% hits;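 active = at 10 µM dose, activation of 40% or more, normalized to positive control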;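 also: 100% = tunicamycin at 10 µg/mL and 0% = DMSO alone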
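Material: CHO-CHOP cells, stable luciferase reporter of PERK-eIF2a-CHOP signalling; quantity: 500 reporter cells seeded per well; buffer or medium: F12 medium containing 10% fetal bovine serum; compound: one dose, 10 µM in 0.5% DMSO; incubation: 6 h compound treatment, 37 °C; measured by: Steady-Glo luciferase luminescence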
Mdm2-MdmX conf – confirmation of human Mdm2/MdmX interaction inhibitors | shares compounds with Mdm2 MdmX PPI | Mdm2-MdmX binding, luminescent assay | inhibition, % at 8 µM | 10,000 compounds, 55% hits | AID 489028; in the data active = inhibition above about 40%
Full FLuc ctr – full-length luciferase inhibition in Mdm2/MdmX counter-screen; shares compounds with Mdm2 MdmX PPI; SaOS-2 full-length luciferase counterscreen, luminescence; inhibition, % at 8 µM; 6,200 compounds, 77% hits;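 active = mean inhibition at 8 µM reaching about 37%, which flags the compound as non-specific, limit read from the data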;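 also: p53-null SaOS-2 cells with luciferase driven by a doxycycline-inducible promoter; compound on cells about two nights before reading with doxycycline added after day one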
The depositor's hits bear a star; x = no result given.

SMILES | XBP1 UPR activ | Granule exo inh | Mdm2 MdmX PPI | ABHD5 PLIN5 PPI | CHOP UPR activ | Mdm2-MdmX conf | Full FLuc ctr
C=C1C(=O)N(C)CCC1C(CC)C(=O)OC (stereo not given) | x | -2.6 | x | 3.2 | x | x | x
O=C1CC(c2ccc(O)cc2)Oc2cc(O)cc(O)c21 (stereo not given) | 1.7 | -2.3 | -3.7 | -6.3 | 1.7 | x | x
Cc1cc2oc3cc(NCCC4CCCN4C)ccc3c(=O)c2cc1C (stereo not given) | 5.5 | -3.8 | 82.2* | 2.7 | 2.5 | -31.1 | x
COc1ccc2c(c1)c(C(=O)O)c(C)n2-c1ccccc1 | -0.7 | -3.4 | 7.3 | 0.4 | 1.0 | x | x
Cc1cc(N)n2ncc(-c3ccc(Cl)cc3)c2n1 | 9.0 | -0.6 | -2.0 | 4.7 | 7.6 | x | x
O=C(c1ccc(Cl)c(S(=O)(=O)N2CCc3ccccc32)c1)N1CCN(c2ccccc2O)CC1 | 4.0 | -0.3 | 54.0* | -2.5 | 5.6 | 6.3 | x
Fc1ccccc1-c1nc(NCCCN2CCOCC2)c2ccccc2n1 | -3.3 | -1.1 | 4.2 | 10.1 | 0.9 | x | x
COc1cc(C(CCN2CCCCC2)c2c(OC)cc(OC)c3c(-c4ccccc4)cc(=O)oc23)cc(OC)c1OC (stereo not given) | 14.1 | -2.0 | 64.6* | 20.1 | 0.2 | 23.6 | x
Cc1cc2c(cc1C)N(Cc1ccc(Cl)cc1)C1=NCCCN12 | -1.6 | 4.4 | 55.9* | 2.0 | -0.4 | 39.0 | 90.1*
O=C1[C@@H]2Cc3c([nH]c4ccccc34)C(c3ccccc3)N2C(=O)CN1C1CCN(Cc2ccccc2)CC1 (stereo not given in full) | 1.2 | 8.0 | 63.5* | -7.4 | 0.4 | 37.8 | 92.5*
O=C(COC(=O)c1n[nH]c2ccccc12)NC(=O)NC12CC3CC(CC(C3)C1)C2 | 1.9 | -3.9 | 53.9* | 1.6 | -0.4 | 33.9 | 71.9*
Cc1cc(C)c2nc(/N=C(\N)NC(=O)c3ccccc3)nc(C)c2c1 | 1.0 | -13.2 | 37.0 | 3.3 | 1.5 | x | x
Cc1cccc(/C=C2\Sc3ccc(C(=O)N4CCCCC4)cc3N(C)C2=O)c1 | -0.9 | -0.4 | 45.3 | -3.6 | 2.1 | x | x
Cc1sc2ncnc(N3CCN(c4ncccn4)CC3)c2c1C | 7.0 | -2.5 | 24.1 | -0.4 | -2.2 | x | x
CC(C)C[C@H](NC(=O)c1nc[nH]c1C(=O)NCc1ccc(CNC(=O)OC(C)(C)C)cc1)C(=O)OC(C)(C)C | -3.1 | 6.0 | 32.4 | 12.5 | 0.3 | x | x
CC(=O)Nc1cccc(NC(=O)CSc2nc(C3CC3)nc3ccccc23)c1 | 7.5 | 9.0 | 72.5* | -5.3 | 0.5 | 57.9* | 44.4*
Cc1cc(N/N=C/c2cccc(Br)c2)nc2ccccc12 | 3.3 | -8.7 | -200.9 | 2.6 | 5.6 | x | x
COc1cc2c(c(OC)c1OC)-c1ccc(OC)c(=O)cc1[C@@H](NC(C)=O)CC2 | 8.9 | 1.7 | 73.3* | -1.8 | -1.5 | 40.8* | 97.7*
COc1ccc(CCNC(=O)c2cc(S(=O)(=O)N3CCc4ccccc43)ccc2F)cc1OC | x | -1.1 | x | 6.2 | x | x | x
O=C(CN1C(=O)c2ccccc2S1(=O)=O)c1ccccc1F | -13.4 | -2.2 | 21.0 | 0.0 | -4.9 | x | x
COC(=O)Cc1ccc(NC(=S)NCCSc2ccc(C)cc2)cc1 | 0.7 | 6.5 | 20.4 | 11.3 | -0.7 | x | x
CCN1CCN(c2ccc(S(=O)(=O)N3CCCCC3)cc2NC(=O)Cc2ccc(Cl)c(Cl)c2)CC1 | -2.7 | 56.4* | 63.9* | 3.7 | 1.9 | 38.0 | 79.6*
Cc1ccc(-c2cc(C(F)F)n3ncc(C(=O)Nc4c(C)nn(Cc5c(Cl)cccc5Cl)c4C)c3n2)cc1 | 28.3 | 3.9 | 80.3* | 1.9 | 23.5 | -8.7 | x
CCC1(c2ccccc2)ON(c2c(Br)cccc2Br)C1=O (stereo not given) | -0.8 | -4.7 | 92.9* | 0.6 | 5.9 | 91.5* | 46.6*
COC(=O)c1ccc2nc(-c3ccc(OC)c(OC)c3)c(Cc3ccc(C)cc3)n2c1 | x | 4.0 | x | -0.5 | x | x | x
SMILES | XBP1 UPR activ | Granule exo inh | Mdm2 MdmX PPI | ABHD5 PLIN5 PPI | CHOP UPR activ | Mdm2-MdmX conf | Full FLuc ctr
CCCn1c(NCc2cc(OC)ccc2OC)nc2ccccc21 | 3.1 | -4.3 | -17.3 | 0.7 | 4.1 | x | x
Cn1cncc1C#Cc1c(C=O)[nH]c2ccccc12 | -2.9 | -2.2 | 71.0* | 4.2 | -0.6 | 41.5* | 65.8*
Nc1nc(N)c(N=O)c(OCC2CCCCC2)n1 | 1.0 | 13.6 | 57.1* | -1.3 | 4.2 | 33.4 | x
O=[N+]([O-])c1cc(Br)c(Nc2ccccc2)c([N+](=O)[O-])c1 | -8.3 | -3.2 | 92.2* | 6.8 | -8.7 | 49.6* | 79.3*
Cc1ccc(S(=O)(=O)/C(C#N)=C/c2c(Oc3ccc(Cl)cc3)nc3c(C)cccn3c2=O)cc1 | 5.6 | x | 58.7* | x | 2.1 | 8.0 | x
Cc1ccc(/C=N/NC(=O)c2ccc3ccccc3c2)s1 | 8.5 | 3.8 | 56.5* | -0.1 | 1.6 | 68.4* | 73.1*
Cc1[nH]n(-c2nc(-c3ccc(Cl)cc3)cs2)c(=O)c1N=Nc1ccc(O)cc1 | -4.1 | 2.5 | 63.4* | 1.1 | 31.8 | 35.9 | 83.2*
Cc1ccc(N(Cc2cc3ccccc3[nH]c2=O)S(=O)(=O)c2ccccc2)cc1 | 0.6 | 2.7 | 13.8 | 0.3 | -0.9 | x | x
COc1ccc2c(-c3ccc(OCCN4CCCCC4)cc3)c(-c3ccccc3OC)sc2c1 | 5.5 | 66.1* | 62.7* | 17.5 | 6.0 | 16.4 | x
Cc1ccc(C(=O)O/N=C(\N)c2ccc(C(F)(F)F)cn2)cc1 | 0.2 | -0.7 | 57.5* | 2.7 | 4.5 | -15.7 | x
CN1CCN(c2ccc([N+](=O)[O-])cc2C(=O)c2ccccc2)CC1 | -0.6 | 8.9 | 25.9 | 3.9 | 0.0 | x | x
Cc1nn(C(C)(C)C)c(C)c1/C=N/OC(=O)Nc1ccc(Cl)cc1 | -11.4 | -1.8 | 95.5* | -0.5 | -10.2 | 93.5* | 56.5*
Cn1cccc1/C=N/NC(=O)C(O)c1ccccc1 (stereo not given) | -3.0 | 0.9 | 21.5 | -3.2 | -0.6 | x | x
O=C(Cc1coc(-c2ccc(F)cc2)n1)NC1CCCCC1 | 4.7 | -3.0 | 18.9 | -8.3 | -1.5 | x | x
COCCCNC(=O)C[C@H]1C[C@H](C(=O)N2CCOCC2)[C@@]2(C)c3[nH]c4cc(CCC(=O)N(C)C)ccc4c3CCN2C1=O | 2.6 | 6.6 | 63.5* | -3.2 | 2.3 | -23.6 | x
